Assay results reported in ChEMBL document CHEMBL1124640, “Synthesis and biological evaluation of certain C-4 substituted pyrazolo[3,4-b]pyridine nucleosides” (1989).
Calls of active or inactive are those of the source. The rule behind the calls is not given here.

Tests used:
L1210 = experiment: Cytotoxicity against murine leukemic cell line L1210; type: functional; conditions: Mus musculus, read-out: ID50 (the source's name)
[1] = Cytotoxicity against human B-lymphoblastic cell line WI-L2; type: functional; conditions: WIL2, read-out: ID50 (the source's name)
HeLa [2] = experiment: Antiviral activity against rhino 1-A virus in HeLa cells; type: functional, Homo sapiens
Lymphoblastoid cell = experiment: Ability to inhibit de novo purine nucleotide biosynthesis at a concentration of 100 uM; type: functional; conditions: Homo sapiens
How it was run: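 De novo purine nucleotide synthesis was measured as [14C]formate incorporation in cultured human lymphoblast cells, with compound at 100 μM. Results are given as percent inhibition.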

Human alphaherpesvirus 2 = experiment: Antiviral activity against herpes 2 virus in Vero cells.; type: functional, organism-based; conditions: herpes simplex virus type2
Visna-maedi virus = experiment: Antiviral activity against Visna virus in SCP cells.; type: functional, organism-based
Semliki Forest virus = experiment: Antiviral activity against semliki forest virus in Vero cells.; type: functional, organism-based
Human adenovirus 2 = experiment: Antiviral activity against adeno 2 virus in HeLa cells.; type: functional, organism-based
HeLa [3] = experiment: Antiviral activity against rhino 1-A virus in HeLa cells; IA= Inactive; type: functional, cell-based; conditions: Homo sapiens
Vero [4] = experiment: Antiviral activity against Para Flu 3 virus in Vero cells; IA= Inactive; type: functional, cell-based; conditions: Chlorocebus sabaeus
Vero [5] = experiment: Antiviral activity against semliki forest virus in Vero cells; type: functional, cell-based; conditions: Chlorocebus sabaeus

Row | Compound | IC50 (L1210) | IC50 [1] | Virus rating (HeLa [2]) | inhibition at 100 µM (Lymphoblastoid cell) | Activity (Human alphaherpesvirus 2) | Activity (Visna-maedi virus) | Activity (Semliki Forest virus) | Activity (Human adenovirus 2) | Activity (HeLa [3]) | Activity (Vero [4]) | Activity (Vero [5])
1 | O=C1CC=Nc2c1cnn2C1O[C@H](CO)[C@@H](O)[C@H]1O (stereo partly specified) | > 100 µM | 20 µM | 0.6 | 80% |  |  |  |  |  |  | 
2 | COc1ccnc2c1cnn2[C@H]1C[C@H](O)[C@@H](CO)O1 |  |  |  |  | inactive | inactive | inactive | inactive |  |  | 
3 | OC[C@H]1OC(n2ncc3cccnc32)[C@@H](O)[C@@H]1O (stereo partly specified) |  |  |  |  | inactive | inactive | inactive | inactive |  |  | 
4 | OC[C@H]1OC(n2ncc3c(O)ccnc32)[C@@H](O)[C@@H]1O (stereo partly specified) |  |  |  |  | inactive | inactive | inactive | inactive |  |  | 
5 | Nc1ccnc2c1cnn2C1O[C@H](CO)[C@@H](O)[C@@H]1O (stereo partly specified) |  |  |  |  | inactive | inactive | inactive | inactive | inactive | inactive | 
6 | COc1ccnc2c1cnn2C1O[C@H](CO)[C@@H](O)[C@H]1O (stereo partly specified) |  |  |  |  | inactive | inactive | inactive | inactive |  |  | 
7 | OC[C@H]1O[C@@H](n2ncc3cccnc32)C[C@@H]1O |  |  |  |  | inactive | inactive | inactive | inactive |  |  | 
8 | OC[C@H]1OC(n2ncc3cccnc32)[C@H](O)[C@@H]1O (stereo partly specified) |  |  |  |  | inactive | inactive | inactive | inactive |  |  | 
9 | OC[C@H]1OC(n2ncc3c(Cl)ccnc32)[C@H](O)[C@@H]1O (stereo partly specified) | 20 µM | 18 µM |  | 94% | inactive | inactive | inactive | inactive | inactive | inactive | 
10 | O=C1CC=Nc2c1cnn2[C@H]1C[C@H](O)[C@@H](CO)O1 |  |  |  |  | inactive | inactive | inactive | inactive |  |  | 
11 | Nc1ccnc2c1cnn2C1O[C@H](CO)[C@@H](O)[C@H]1O (stereo partly specified) |  |  |  | 36% | inactive | inactive |  | inactive | inactive | inactive | inactive
12 | OC[C@H]1O[C@@H](n2ncc3c(Cl)ccnc32)C[C@@H]1O |  |  |  |  | inactive | inactive | inactive | inactive |  |  | 
13 | Nc1ccnc2c1cnn2[C@H]1C[C@H](O)[C@@H](CO)O1 |  |  |  |  | inactive | inactive | inactive | inactive |  |  | 
14 | OC[C@H]1OC(n2ncc3c(Cl)ccnc32)[C@@H](O)[C@@H]1O (stereo partly specified) |  |  |  |  | inactive | inactive | inactive | inactive |  |  | 
15 | OC[C@H]1OC(n2ncc3c(OCc4ccccc4)ccnc32)[C@H](O)[C@@H]1O (stereo partly specified) |  |  |  |  | inactive | inactive | inactive | inactive |  |  | 
16 | COc1ccnc2c1cnn2C1O[C@H](CO)[C@@H](O)[C@@H]1O (stereo partly specified) |  |  |  |  | inactive | inactive | inactive | inactive |  |  | 
17 | [N-]=[N+]=Nc1ccnc2c1cnn2C1O[C@H](CO)[C@@H](O)[C@H]1O (stereo partly specified) |  |  |  | 46% | inactive | inactive | inactive | inactive | inactive | inactive | 
